# Measured values reported in ChEMBL document CHEMBL4477235, “Evolution of a Novel, Orally Bioavailable Series of PI3Kδ Inhibitors from an Inhaled Lead for the Treatment of Respiratory Disease” (J Med Chem, 2016).
# Legend:
# [1] = Clearance in mouse liver microsomes at 0.5 uM measured up to 30 mins by LC-MS/MS analysis; format: ADME, Microsome; conditions: 0.5 h
# [2] = Clearance in human liver microsomes at 0.5 uM measured up to 30 mins by LC-MS/MS analysis; format: ADME, Microsome; conditions: 0.5 h
# [3] = Half life in Sprague-Dawley rat at 1 mg/kg, iv by LC-MS/MS analysis; format: ADME, organism-based; conditions: in vivo
# How it was run: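 Male Sprague Dawley rats (n = 2/route), intravenous dose as a solution in DMSO/PEG200/water (5:45:50 v/v/v) at 2 mL/kg. Serial tail-vein blood sampling over 0–7 h. LC–MS/MS quantification of parent. Noncompartmental analysis.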
# [4] = AUC(infinity) in Brown Norway rat acute OVA model of TH2-driven lung inflammation at 9 mg/kg, po pretreated for 30 mins followed by OVA challenge; format: ADME, organism-based; set-up: dose 9 mg/kg, route oral, time infinity; conditions: in vivo
# How it was run: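 Male Brown Norway rats weighing 250–300 g were sensitised intraperitoneally with 10 μg OVA plus 20 mg Al(OH)₃ in 1 mL on days 1 and 7. On day 21 or 28 they were challenged intratracheally with 0.2 mL OVA under isoflurane. Compound was dosed orally 30 min before challenge. Blood exposure was measured in the same animals, with the 1 h post-dose concentration also recorded.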
# [5] = Drug uptake in Wistar Han rat blood at 1 mg/kg measured 1 hr post dose; format: ADME, organism-based; conditions: read-out: Drug uptake
# [6] = Drug uptake in blood of Brown Norway rat acute OVA model of TH2-driven lung inflammation at 3 mg/kg, po pretreated for 30 mins followed by OVA challenge measured 1 hr post dose; format: ADME, organism-based; conditions: read-out: Drug uptake
# How it was run: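 Sensitized Brown Norway rats given oral compound 30 min before intratracheal OVA challenge. Blood concentration taken 1 h after dosing, i.e. 30 min after challenge.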
# [7] = target: Mitogen-activated protein kinase kinase kinase 5 (Homo sapiens, UniProt Q99683); test: Inhibition of ASK1 (unknown origin)
# Chain of Mitogen-activated protein kinase kinase kinase 5 (Q99683 whole entry): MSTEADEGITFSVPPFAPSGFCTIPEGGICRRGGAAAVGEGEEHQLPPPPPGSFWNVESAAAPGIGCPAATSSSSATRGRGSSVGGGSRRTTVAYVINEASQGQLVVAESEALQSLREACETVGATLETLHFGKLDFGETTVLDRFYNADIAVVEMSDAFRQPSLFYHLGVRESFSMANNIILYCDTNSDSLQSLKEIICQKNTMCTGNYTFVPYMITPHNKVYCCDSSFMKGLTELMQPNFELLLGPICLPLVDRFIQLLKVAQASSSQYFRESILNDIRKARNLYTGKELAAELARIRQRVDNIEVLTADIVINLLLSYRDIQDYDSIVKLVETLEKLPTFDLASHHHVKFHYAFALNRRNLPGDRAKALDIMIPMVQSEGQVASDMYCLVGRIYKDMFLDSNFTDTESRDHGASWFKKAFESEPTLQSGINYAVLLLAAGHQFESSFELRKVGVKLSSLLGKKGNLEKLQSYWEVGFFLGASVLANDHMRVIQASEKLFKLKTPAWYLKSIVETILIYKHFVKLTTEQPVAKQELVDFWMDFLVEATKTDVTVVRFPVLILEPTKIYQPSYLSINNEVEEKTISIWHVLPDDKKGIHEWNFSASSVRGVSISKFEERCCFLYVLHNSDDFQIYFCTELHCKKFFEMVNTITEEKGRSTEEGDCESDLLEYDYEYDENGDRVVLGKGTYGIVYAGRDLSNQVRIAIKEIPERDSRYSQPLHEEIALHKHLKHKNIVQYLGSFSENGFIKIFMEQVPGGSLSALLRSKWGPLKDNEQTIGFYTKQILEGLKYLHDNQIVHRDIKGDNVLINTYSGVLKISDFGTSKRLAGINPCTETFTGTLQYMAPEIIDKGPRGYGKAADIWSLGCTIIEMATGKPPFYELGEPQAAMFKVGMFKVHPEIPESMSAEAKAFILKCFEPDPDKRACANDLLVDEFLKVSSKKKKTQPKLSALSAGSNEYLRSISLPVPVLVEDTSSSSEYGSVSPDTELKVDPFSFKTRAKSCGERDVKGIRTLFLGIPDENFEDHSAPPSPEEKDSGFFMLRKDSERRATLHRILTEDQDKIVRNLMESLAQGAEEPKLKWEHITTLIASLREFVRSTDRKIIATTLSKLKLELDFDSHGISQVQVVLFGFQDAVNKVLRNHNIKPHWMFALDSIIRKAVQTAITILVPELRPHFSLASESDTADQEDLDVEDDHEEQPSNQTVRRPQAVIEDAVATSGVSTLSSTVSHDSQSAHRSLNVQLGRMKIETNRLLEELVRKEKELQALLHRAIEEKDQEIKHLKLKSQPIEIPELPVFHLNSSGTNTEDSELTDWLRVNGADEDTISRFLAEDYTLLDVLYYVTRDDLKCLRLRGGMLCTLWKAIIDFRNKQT
# [8] = target: Tyrosine-protein kinase BTK (Homo sapiens, UniProt Q06187); test: Inhibition of BTK (unknown origin)
# Chain of Tyrosine-protein kinase BTK (Q06187 whole entry): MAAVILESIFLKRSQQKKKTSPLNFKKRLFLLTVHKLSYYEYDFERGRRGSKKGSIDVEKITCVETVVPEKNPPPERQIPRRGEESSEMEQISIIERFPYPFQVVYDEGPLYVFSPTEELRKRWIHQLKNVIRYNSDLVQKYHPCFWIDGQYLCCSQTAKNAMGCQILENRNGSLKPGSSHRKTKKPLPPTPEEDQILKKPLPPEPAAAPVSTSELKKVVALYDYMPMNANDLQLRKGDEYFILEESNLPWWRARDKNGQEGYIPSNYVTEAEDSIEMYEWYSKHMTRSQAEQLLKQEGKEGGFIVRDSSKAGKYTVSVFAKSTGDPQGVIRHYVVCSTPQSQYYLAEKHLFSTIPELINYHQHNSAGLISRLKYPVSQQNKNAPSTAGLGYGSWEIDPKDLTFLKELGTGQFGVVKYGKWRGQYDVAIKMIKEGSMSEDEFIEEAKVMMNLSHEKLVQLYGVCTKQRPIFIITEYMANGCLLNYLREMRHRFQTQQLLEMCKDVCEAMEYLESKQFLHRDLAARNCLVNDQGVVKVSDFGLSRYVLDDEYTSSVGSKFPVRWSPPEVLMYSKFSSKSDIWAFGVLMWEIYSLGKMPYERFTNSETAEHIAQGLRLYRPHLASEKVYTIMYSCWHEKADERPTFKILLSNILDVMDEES
# [9] = target: Tyrosine-protein kinase SYK (Homo sapiens, UniProt P43405); test: Inhibition of SYK (unknown origin)
# [10] = target: Choline/ethanolamine kinase (Homo sapiens, UniProt Q9Y259); test: Inhibition of CHKB (unknown origin)
# Chain of Choline/ethanolamine kinase (Q9Y259 whole entry): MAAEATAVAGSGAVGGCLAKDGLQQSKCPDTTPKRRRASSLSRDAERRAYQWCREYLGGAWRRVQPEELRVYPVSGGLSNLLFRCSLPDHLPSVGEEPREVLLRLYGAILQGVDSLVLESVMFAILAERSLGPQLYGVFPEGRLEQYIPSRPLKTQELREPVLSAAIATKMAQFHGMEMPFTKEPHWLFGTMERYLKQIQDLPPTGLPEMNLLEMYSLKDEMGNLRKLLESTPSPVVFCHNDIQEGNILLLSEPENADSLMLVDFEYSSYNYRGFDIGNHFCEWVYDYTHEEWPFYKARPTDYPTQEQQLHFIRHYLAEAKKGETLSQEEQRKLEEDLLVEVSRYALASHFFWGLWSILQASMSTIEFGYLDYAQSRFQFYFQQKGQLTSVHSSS
# Choline kinase alpha = Choline kinase alpha (Homo sapiens, UniProt P35790); test: Inhibition of choline kinase alpha (unknown origin)
# Chain of Choline kinase alpha (P35790 whole entry): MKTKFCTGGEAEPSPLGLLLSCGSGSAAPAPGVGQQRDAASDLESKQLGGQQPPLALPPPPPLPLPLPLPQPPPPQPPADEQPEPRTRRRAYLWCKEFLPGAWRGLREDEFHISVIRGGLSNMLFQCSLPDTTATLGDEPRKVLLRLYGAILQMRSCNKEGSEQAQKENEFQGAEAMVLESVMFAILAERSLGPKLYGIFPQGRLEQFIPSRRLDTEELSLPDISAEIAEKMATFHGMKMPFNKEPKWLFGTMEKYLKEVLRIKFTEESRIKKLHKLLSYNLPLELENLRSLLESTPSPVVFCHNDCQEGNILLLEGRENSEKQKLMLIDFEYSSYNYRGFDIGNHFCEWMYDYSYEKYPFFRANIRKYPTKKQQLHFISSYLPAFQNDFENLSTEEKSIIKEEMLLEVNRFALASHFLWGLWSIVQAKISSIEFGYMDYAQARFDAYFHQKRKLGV
# [11] = Inhibition of DAGK (unknown origin); set-up: species or system Homo sapiens
# [12] = target: Serine/threonine-protein kinase mTOR (Homo sapiens, UniProt P42345); test: Inhibition of FRAP1 (unknown origin)
# [13] = target: Phosphatidylinositol 5-phosphate 4-kinase type-2 alpha (Homo sapiens, UniProt P48426); test: Inhibition of PIP4K2A (unknown origin)
# Chain of Phosphatidylinositol 5-phosphate 4-kinase type-2 alpha (P48426 whole entry): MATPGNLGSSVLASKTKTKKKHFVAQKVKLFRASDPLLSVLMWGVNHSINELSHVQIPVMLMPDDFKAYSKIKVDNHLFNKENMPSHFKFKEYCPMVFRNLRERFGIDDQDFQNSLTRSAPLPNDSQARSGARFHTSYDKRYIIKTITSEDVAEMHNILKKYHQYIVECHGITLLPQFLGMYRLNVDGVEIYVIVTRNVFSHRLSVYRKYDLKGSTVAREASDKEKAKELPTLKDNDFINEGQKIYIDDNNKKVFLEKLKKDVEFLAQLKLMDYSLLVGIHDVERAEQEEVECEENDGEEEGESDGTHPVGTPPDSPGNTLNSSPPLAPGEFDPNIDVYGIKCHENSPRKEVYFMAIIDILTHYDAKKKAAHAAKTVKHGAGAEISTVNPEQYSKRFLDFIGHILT
# [14] = target: Phosphatidylinositol 4-kinase beta (Homo sapiens, UniProt Q9UBF8); test: Inhibition of PIK4B (unknown origin)
# Chain of Phosphatidylinositol 4-kinase beta (Q9UBF8 whole entry): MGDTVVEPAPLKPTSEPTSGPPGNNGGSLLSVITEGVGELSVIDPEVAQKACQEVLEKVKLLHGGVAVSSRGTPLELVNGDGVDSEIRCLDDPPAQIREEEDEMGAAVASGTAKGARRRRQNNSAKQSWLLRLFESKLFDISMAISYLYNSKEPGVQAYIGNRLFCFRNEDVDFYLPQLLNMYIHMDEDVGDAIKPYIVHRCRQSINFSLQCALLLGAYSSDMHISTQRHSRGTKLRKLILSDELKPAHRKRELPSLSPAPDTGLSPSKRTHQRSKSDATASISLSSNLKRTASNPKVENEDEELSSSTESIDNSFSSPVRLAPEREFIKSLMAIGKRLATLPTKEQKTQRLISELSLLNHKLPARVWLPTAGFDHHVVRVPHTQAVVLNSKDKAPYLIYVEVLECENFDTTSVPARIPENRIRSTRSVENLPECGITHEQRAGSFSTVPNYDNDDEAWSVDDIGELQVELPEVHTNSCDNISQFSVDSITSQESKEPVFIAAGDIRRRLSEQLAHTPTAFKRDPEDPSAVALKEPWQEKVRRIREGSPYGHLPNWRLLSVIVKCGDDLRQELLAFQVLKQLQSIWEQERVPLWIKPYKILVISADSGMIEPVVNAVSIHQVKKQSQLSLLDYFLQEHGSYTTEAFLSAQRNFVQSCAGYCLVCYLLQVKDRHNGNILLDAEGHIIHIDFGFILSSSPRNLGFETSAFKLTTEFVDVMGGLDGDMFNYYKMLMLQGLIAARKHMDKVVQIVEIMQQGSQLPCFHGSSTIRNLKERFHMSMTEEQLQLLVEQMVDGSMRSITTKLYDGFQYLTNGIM
# [15] = Fraction unbound in Wistar Han rat at 1 mg/kg after 1 hr by HPLC analysis; format: ADME, organism-based; conditions: in vivo
# How it was run: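 Unbound concentration at 1 h post-dose estimated by an internal algorithm from binding to HPLC columns coated with HSA and α-glycoprotein.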
compound,measurement,setting,value
COc1ncc(-c2cc3c(c(NC(=O)CN4CCOCC4)c2)COC3)cc1NS(C)(=O)=O,CLH,[1],< 0.5 mL/min/g
same,CLH,[2],< 0.5 mL/min/g
same,half-life,[3],1.3 h
same,AUC(0-inf),[4],2620 ng·h/mL
same,concentration at 1 h,[5],520 nM
same,concentration at 1 h,[6],190 nM
same,IC50,[7],> 10 µM
same,IC50,[8],> 10 µM
same,IC50,[9],> 10 µM
same,IC50,[10],> 10 µM
same,IC50,Choline kinase alpha,> 10 µM
same,pIC50,[11],< 5
same,IC50,[12],> 10 µM
same,IC50,[13],> 10 µM
same,IC50,[14],> 10 µM
same,Drug uptake(free),[15],0.089 µM
